# Results gathered from unrelated publications.
# Compare with care: the assays were run in different laboratories.
# Mode: inhibitor
# CDK2: Cyclin-dependent kinase 2 (CDK2, Homo sapiens, UniProt P24941)
# PARP2: Poly [ADP-ribose] polymerase 2 (PARP2, Homo sapiens, UniProt Q9UGN5)
Compound,target,test,IC50 [nM]
NC(=O)c1cccnc1,"Nicotinamide N-methyltransferase (NNMT, Homo sapiens, UniProt P40261)",enzyme activity in cells,> 31600
CN(C)CCNC(=O)c1ccc(-c2nc3ccc4[nH]ncc4c3c3c2CC(F)(F)CC3)cc1,CDK2,enzyme activity,109
Cn1cc(C2=C(c3cn(CCCSC(=N)N)c4ccccc34)C(=O)NC2=O)c2ccccc21,"Serine/threonine-protein kinase VRK1 (VRK1, Homo sapiens, UniProt Q99986)",enzyme activity,644
Cc1cc(O)c(-c2ccc([C@@H](C)CN(C)C)cc2)c2c1[nH]c(=O)c1sccc12,"Cyclin-dependent kinase 8, with cyclin C (CDK8, Homo sapiens, UniProt P49336)",enzyme activity,> 1000
O=c1[nH]c2c(nnn2Cc2ccc(C(F)(F)F)cc2)c2ccc(F)cc12,PARP2,enzyme activity,> 10000
Cc1n[nH]c2ccc3nc(-c4ccc(C(=O)NCCN(C)C)cc4)c4c(c3c12)CCC(C)(C)C4,CDK2,enzyme activity,> 1000
CC(=O)N1C(=O)NC(C)=C(C(=O)OCC(C)C)C1c1cccc([N+](=O)[O-])c1 (racemic),"Voltage-dependent L-type calcium channel subunit alpha-1C (Cacna1c, Rattus norvegicus, UniProt P22002)","ion current, patch clamp",1300
O=c1[nH]c2c(nnn2Cc2ccccc2)c2ccc(F)cc12,PARP2,enzyme activity,> 10000
Cc1n[nH]c2ccc3nc(-c4ccc(C(=O)NCCN5CCCC5)cc4)c4c(c3c12)CCCC4,CDK2,enzyme activity,310
O=c1[nH]c(=O)c(Cc2cccc(C(F)(F)F)c2)c([C@H]2CC[C@H](c3ccccc3)CC2)[nH]1,"Multidrug and toxin extrusion protein 1 (SLC47A1, Homo sapiens, UniProt Q96FL8)",transporter uptake,> 8000
NC/C(=C\F)COc1cccc(Cn2c(=S)[nH]c(=O)c3[nH]cnc32)c1,"Sodium channel protein type 5 subunit alpha (SCN5A, Homo sapiens, UniProt Q14524)",ion current,> 100000
CCc1ccc(Cn2nnc3c4ccc(F)cc4c(=O)[nH]c32)cc1,PARP2,"enzyme activity, fluorescence",> 10000
